Converted amounts (≈) assume the structure as drawn.
Experiments:
Candida albicans [1] = assay: Antifungal activity against Candida albicans CPCC400616 assessed as fungal growth inhibition; format: functional
Summary of the method: (§1)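 Broth microdilution per NCCLS M27-A3, with fluconazole as positive control. Assay medium was RPMI 1640 buffered with MOPS. Inocula were diluted to 1–5 × 10^3 CFU mL−1 and seeded in 96-well plates. Compounds were dissolved in DMSO and serially diluted in the growth medium. MIC was the read-out.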

Candida albicans [2] = assay: Antifungal activity against Candida albicans ATCC SC5314 assessed as fungal growth inhibition; format: functional; summary of the method: as §1
Pichia kudriavzevii = assay: Antifungal activity against Pichia kudriavzevii GIM 2.1 assessed as fungal growth inhibition; format: functional; summary of the method: as §1
L929 = assay: Cytotoxicity against mouse L929 cells assessed as reduction in cell viability at 32 uM incubated for 24 hrs by CCK-8 assay; format: toxicity, cell-based; details: l929, 24 h
Summary of the method: (§2)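 Cells from ATCC were grown in RPMI-1640 or DMEM with 10% FBS and 1% penicillin/streptomycin. They were seeded at 5 × 10^4 cells/well and allowed to adhere overnight at 37 °C, 5% CO2, with at least 6 replicates per group. Compounds were applied at 2–64 μM for 24 h; medium-only wells served as control. Viability was measured by CCK-8 absorbance at 450 nm.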

Candida tropicalis = assay: Antifungal activity against Candida tropicalis CGMCC 2.3739 assessed as fungal growth inhibition; format: functional; summary of the method: as §1
MDA-MB-231 = assay: Cytotoxicity against human MDA-MB-231 cells assessed as reduction in cell viability at 32 uM incubated for 24 hrs by CCK-8 assay; format: toxicity, cell-based; details: mda-mb-231, 24 h; summary of the method: as §2
DU-145 = assay: Cytotoxicity against human DU-145 cells assessed as reduction in cell viability at 32 uM incubated for 24 hrs by CCK-8 assay; format: toxicity, cell-based; details: du-145, 24 h; summary of the method: as §2
Cryptococcus neoformans = assay: Antifungal activity against Cryptococcus neoformans CGMCC 2.3161 assessed as fungal growth inhibition; format: functional; summary of the method: as §1
Nakaseomyces glabratus = assay: Antifungal activity against clinical isolate Candida glabrata assessed as fungal growth inhibition; format: functional; summary of the method: as §1
Candida parapsilosis = assay: Antifungal activity against Candida parapsilosis GIM 2.190 assessed as fungal growth inhibition; format: functional; details: Lodderomyces parapsilosis; summary of the method: as §1
[3] = Metabolic stability in human liver microsomes assessed as remaining measured upto 60 min by LC-MS/MS analysis; format: ADME, Microsome; details: read-out: Stability
Summary of the method: (§3)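 Human liver microsomes were diluted to 0.59 mg mL−1 in 100 mM potassium phosphate buffer and prewarmed 10 min at 37 °C. Compound was added from a 100 μM working solution. Incubation was 60 min at 37 °C with NADPH, alongside a no-cofactor control. Samples taken at 5, 15, 30, 45 and 60 min were quenched in acetonitrile containing tolbutamide and labetalol, centrifuged, and analysed by LC-MS/MS.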

CYP2C19 = CYP2C19 (Homo sapiens, UniProt P33261); assay: Inhibition of CYP2C19 in human liver microsomes using S-mephenytoin as substrate at 10 uM incubated for 10 min by LC-MS/MS analysis relative to control; format: ADME, Microsome; details: probe S-mephenytoin
Summary of the method: (§4)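 Human liver microsomes (0.253 mg mL−1) were used with probe substrates: phenacetin 90 μM (1A2), diclofenac 8 μM (2C9), S-mephenytoin 20 μM (2C19), dextromethorphan 4 μM (2D6), and midazolam 2 μM plus testosterone 50 μM (3A4). Test compound was at 10 μM. Mixtures were preincubated 5 min at 37 °C, then started with an NADPH regenerating system and run 10 min at 37 °C. Reactions were stopped with internal standard and supernatant analysed by LC-MS/MS. Isoform-selective inhibitors at 10 μM served as positive controls.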

[4] = Metabolic stability in human liver microsomes assessed as intrinsic clearance measured upto 60 min by LC-MS/MS analysis; format: ADME, Microsome; details: 1 h; summary of the method: as §3
[5] = Metabolic stability in human liver microsomes assessed as half life measured upto 60 min by LC-MS/MS analysis; format: ADME, Microsome; summary of the method: as §3
CYP3A4 = CYP3A4 (Homo sapiens, UniProt P08684); assay: Inhibition of CYP3A4 in human liver microsomes using midazolam and testosterone as substrates at 10 uM incubated for 10 min by LC-MS/MS analysis relative to control; format: ADME, Microsome; details: probe midazolam and testosterone; summary of the method: as §4
CYP2D6 = CYP2D6 (Homo sapiens, UniProt P10635); assay: Inhibition of CYP2D6 in human liver microsomes using dextromethorphan as substrate at 10 uM incubated for 10 min by LC-MS/MS analysis relative to control; format: ADME, Microsome; details: probe dextromethorphan; summary of the method: as §4
CYP2C9 = CYP2C9 (Homo sapiens, UniProt P11712); assay: Inhibition of CYP2C9 in human liver microsomes using diclofenac as substrate at 10 uM incubated for 10 min by LC-MS/MS analysis relative to control; format: ADME, Microsome; details: probe diclofenac; summary of the method: as §4
CYP1A2 = biological target: T1, CYP1A2 (Homo sapiens, UniProt P05177); assay: Inhibition of CYP1A2 in human liver microsomes using phenacetin as substrate at 10 uM incubated for 10 min by LC-MS/MS analysis relative to control; format: ADME, Microsome; details: probe phenacetin; summary of the method: as §4
T1 sequence (P05177 whole entry): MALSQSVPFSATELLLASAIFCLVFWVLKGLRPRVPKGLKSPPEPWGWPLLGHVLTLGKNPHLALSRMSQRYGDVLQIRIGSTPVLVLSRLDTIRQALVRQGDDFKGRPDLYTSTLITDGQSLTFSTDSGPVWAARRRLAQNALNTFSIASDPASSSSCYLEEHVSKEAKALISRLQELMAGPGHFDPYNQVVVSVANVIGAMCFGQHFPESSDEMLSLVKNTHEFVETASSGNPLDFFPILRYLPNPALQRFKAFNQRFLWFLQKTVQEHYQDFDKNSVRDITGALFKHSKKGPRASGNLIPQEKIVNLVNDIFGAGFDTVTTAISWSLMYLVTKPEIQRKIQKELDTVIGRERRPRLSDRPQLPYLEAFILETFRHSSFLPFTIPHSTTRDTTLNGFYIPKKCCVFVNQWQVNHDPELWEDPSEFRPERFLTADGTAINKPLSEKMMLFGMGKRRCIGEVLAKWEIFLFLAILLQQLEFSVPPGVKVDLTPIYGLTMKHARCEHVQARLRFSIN

Sequence of CYP3A4 (P08684 whole entry): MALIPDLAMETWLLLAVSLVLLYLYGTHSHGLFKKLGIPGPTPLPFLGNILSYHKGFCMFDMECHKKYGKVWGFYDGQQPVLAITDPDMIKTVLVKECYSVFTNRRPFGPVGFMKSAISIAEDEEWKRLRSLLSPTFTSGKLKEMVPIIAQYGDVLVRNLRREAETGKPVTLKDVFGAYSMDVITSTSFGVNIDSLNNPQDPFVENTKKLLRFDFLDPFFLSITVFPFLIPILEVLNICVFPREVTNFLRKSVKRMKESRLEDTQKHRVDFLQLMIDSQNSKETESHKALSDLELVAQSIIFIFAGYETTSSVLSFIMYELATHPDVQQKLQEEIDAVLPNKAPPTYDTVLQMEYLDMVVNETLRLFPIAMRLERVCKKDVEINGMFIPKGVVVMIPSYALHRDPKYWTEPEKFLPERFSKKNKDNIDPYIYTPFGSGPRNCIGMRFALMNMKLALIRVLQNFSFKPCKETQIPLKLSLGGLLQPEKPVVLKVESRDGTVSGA
Sequence of CYP2C19 (P33261 whole entry, canonical isoform): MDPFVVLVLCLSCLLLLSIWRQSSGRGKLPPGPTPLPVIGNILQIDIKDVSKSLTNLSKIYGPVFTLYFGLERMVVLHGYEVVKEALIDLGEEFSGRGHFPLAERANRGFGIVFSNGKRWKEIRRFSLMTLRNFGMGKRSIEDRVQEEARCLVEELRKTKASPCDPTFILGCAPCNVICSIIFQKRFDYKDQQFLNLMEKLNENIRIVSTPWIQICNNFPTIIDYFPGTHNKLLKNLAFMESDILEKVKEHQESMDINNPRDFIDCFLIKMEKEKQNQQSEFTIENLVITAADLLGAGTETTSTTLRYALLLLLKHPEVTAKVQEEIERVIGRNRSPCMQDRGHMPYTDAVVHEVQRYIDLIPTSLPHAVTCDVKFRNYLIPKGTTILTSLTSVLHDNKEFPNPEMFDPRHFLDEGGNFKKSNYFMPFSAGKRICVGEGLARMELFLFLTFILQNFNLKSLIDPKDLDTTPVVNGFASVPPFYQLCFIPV
Sequence of CYP2D6 (P10635 whole entry): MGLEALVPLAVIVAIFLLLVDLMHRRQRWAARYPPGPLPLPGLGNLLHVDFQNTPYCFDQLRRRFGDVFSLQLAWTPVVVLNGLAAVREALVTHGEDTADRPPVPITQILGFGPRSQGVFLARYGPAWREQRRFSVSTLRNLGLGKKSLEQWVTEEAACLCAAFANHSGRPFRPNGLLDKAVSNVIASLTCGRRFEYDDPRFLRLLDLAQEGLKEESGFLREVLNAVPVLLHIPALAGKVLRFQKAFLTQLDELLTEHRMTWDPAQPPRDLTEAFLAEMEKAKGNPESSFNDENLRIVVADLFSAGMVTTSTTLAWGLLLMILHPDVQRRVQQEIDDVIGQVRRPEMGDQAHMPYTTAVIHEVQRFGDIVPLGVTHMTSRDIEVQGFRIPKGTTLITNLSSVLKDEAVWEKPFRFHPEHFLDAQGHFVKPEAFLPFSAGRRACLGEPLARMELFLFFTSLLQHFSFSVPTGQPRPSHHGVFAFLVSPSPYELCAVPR
Sequence of CYP2C9 (P11712 whole entry): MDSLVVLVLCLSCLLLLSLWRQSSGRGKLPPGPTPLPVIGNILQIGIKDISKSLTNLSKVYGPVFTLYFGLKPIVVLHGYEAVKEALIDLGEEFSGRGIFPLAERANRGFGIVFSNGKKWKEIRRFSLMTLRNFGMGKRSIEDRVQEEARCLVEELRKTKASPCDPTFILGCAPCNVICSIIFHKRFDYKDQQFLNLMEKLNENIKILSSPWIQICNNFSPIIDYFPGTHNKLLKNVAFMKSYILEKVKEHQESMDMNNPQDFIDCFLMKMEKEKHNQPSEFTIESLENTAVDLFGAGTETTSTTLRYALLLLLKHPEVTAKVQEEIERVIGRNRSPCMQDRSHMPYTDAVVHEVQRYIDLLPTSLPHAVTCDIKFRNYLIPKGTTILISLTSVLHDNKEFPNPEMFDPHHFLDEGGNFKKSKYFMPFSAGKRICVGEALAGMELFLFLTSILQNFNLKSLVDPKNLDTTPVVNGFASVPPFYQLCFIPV

Compound | MIC (Candida albicans [1]) [µg/mL] | MIC (Candida albicans [2]) [µg/mL] | MIC (Pichia kudriavzevii) [µg/mL] | Activity (L929) | MIC (Candida tropicalis) [µg/mL] | Activity (MDA-MB-231) | Activity (DU-145) | MIC (Cryptococcus neoformans) [µg/mL] | MIC (Nakaseomyces glabratus) [µg/mL] | MIC (Candida parapsilosis) [µg/mL] | remaining at 1 h [3] [%] | inhibition at 10 min, 10 µM (CYP2C19) [%] | CLH [4] [µL/min/mg] | half-life [5] [min] | inhibition at 10 min, 10 µM (CYP3A4) [%] | inhibition at 10 min, 10 µM (CYP2D6) [%] | inhibition at 10 min, 10 µM (CYP2C9) [%] | inhibition at 10 min, 10 µM (CYP1A2) [%]
Cc1ccc(C(=O)C(Cn2ccnc2)NC(=O)c2cnc(-c3cccc(F)c3)nc2)cc1 (racemic) | 4 (≈ 9.31 µM) | 1 (≈ 2.33 µM) | 4 (≈ 9.31 µM) | Non-Toxic | 1 (≈ 2.33 µM) | Non-Toxic | Non-Toxic | 64 (≈ 149 µM) | 8 (≈ 18.6 µM) | 4 (≈ 9.31 µM) |  |  |  |  |  |  |  | 
O=C(NC(Cn1ccnc1)C(=O)c1ccccc1)c1cnc(-c2ccc(F)cc2)nc1 (racemic) | 32 (≈ 77 µM) | 16 (≈ 38.5 µM) | > 64 |  | > 64 |  |  | > 64 | > 64 | 64 (≈ 154 µM) |  |  |  |  |  |  |  | 
O=C(NC(Cn1ccnc1)C(=O)c1ccccc1)c1cnc(-c2ccc(OC(F)(F)F)cc2)nc1 (racemic) | > 64 | > 64 | > 64 |  | > 64 |  |  | > 64 | > 64 | > 64 |  |  |  |  |  |  |  | 
COc1ccc(C(=O)C(Cn2ccnc2)NC(=O)c2cnc(-c3cccc(F)c3)nc2)cc1 (racemic) | 1 (≈ 2.24 µM) | 0.25 (≈ 0.561 µM) | 1 (≈ 2.24 µM) | Non-Toxic | 0.25 (≈ 0.561 µM) | Non-Toxic | Non-Toxic | 32 (≈ 71.8 µM) | 1 (≈ 2.24 µM) | 1 (≈ 2.24 µM) | 6.33 | 89.4 | 94 | 14.8 | 92.3 | 72.3 | 89.8 | 38.4
OC(Cn1cncn1)(Cn1cncn1)c1ccc(F)cc1F [FLUCONAZOLE] | 1 (≈ 3.27 µM) | 0.5 (≈ 1.63 µM) | 8 (≈ 26.1 µM) |  | 0.5 (≈ 1.63 µM) |  |  | 4 (≈ 13.1 µM) | 4 (≈ 13.1 µM) | 2 (≈ 6.53 µM) |  |  |  |  |  |  |  | 
N#Cc1ccc(-c2ncc(C(=O)NC(Cn3ccnc3)C(=O)c3ccccc3)cn2)cc1 (racemic) | > 64 | 4 (≈ 9.47 µM) | > 64 |  | > 64 |  |  | > 64 | > 64 | > 64 |  |  |  |  |  |  |  | 
CCc1ccc(-c2ncc(C(=O)NC(Cn3ccnc3)C(=O)c3ccccc3)cn2)cc1 (racemic) | > 64 | > 64 | > 64 |  | > 64 |  |  | > 64 | > 64 | > 64 |  |  |  |  |  |  |  | 
